Values after ≈ are worked out from the molar mass of the structure shown. Active and inactive are the calls of the source. The calls are words filed in the database; no cut-off is given here.
Test system: Enterococcus faecium
Assay: Antibacterial activity against Enterococcus faecium HM968 incubated for 18 to 20 hrs under aerobic condition by CLSI protocol based broth microdilution assay
Assay type: functional
Details: time hrs 18-20
Procedure, shortened: (§1)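 Broth microdilution per CLSI. Strains grown aerobically overnight on trypticase soy agar at 37 °C. Inoculum set to 0.5 McFarland, diluted in trypticase soy broth to about 5 × 10⁵ CFU/mL. Agents serially diluted, plates incubated aerobically at 37 °C for 18–20 h. MIC is the lowest concentration with no visible growth. Compound stocks 10 mg/mL in DMSO.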

Compound | MIC
CC(=O)NC[C@H]1CN(c2ccc(N3CCOCC3)c(F)c2)C(=O)O1 [LINEZOLID] | 0.5 µg/mL (≈ 1.48 µM)
NS(=O)(=O)c1nnc(NC(=O)CC2CCCC2)s1 | 0.06 µg/mL (≈ 0.207 µM)
NS(=O)(=O)c1nnc(NC(=O)CN2CCOCC2)s1 | 1 µg/mL (≈ 3.25 µM)

Test system: not listed separately
Assay: Aqueous solubility of compound in pH 7.4 PBS measured at 24 hrs by HPLC analysis
Assay type: physicochemical
Details: buffer, pH 7.4, 24 h
Procedure, shortened: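 HPLC principal-peak area of the buffer sample compared with a 200 μM calibration standard in methanol/water 60/40.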

Compound | solubility
NS(=O)(=O)c1nnc(NC(=O)CN2CCOCC2)s1 | 126.6 µM (≈ 38.9 µg/mL)

Test system: Enterococcus faecium
Assay: Antibacterial activity against Enterococcus faecium HM965 incubated for 18 to 20 hrs under aerobic condition by CLSI protocol based broth microdilution assay
Assay type: functional
Details: time hrs 18-20
Procedure, shortened: as §1

Compound | MIC
NS(=O)(=O)c1nnc(NC(=O)CC2CCCC2)s1 | 0.06 µg/mL (≈ 0.207 µM)
NS(=O)(=O)c1nnc(NC(=O)CN2CCOCC2)s1 | 1 µg/mL (≈ 3.25 µM)

Test system: Enterococcus faecium
Assay: Antibacterial activity against Enterococcus faecium NR-31914 incubated for 18 to 20 hrs under aerobic condition by CLSI protocol based broth microdilution assay
Assay type: functional
Details: time hrs 18-20
Procedure, shortened: as §1

Compound | MIC
CC(=O)NC[C@H]1CN(c2ccc(N3CCOCC3)c(F)c2)C(=O)O1 [LINEZOLID] | 1 µg/mL (≈ 2.96 µM)
NS(=O)(=O)c1nnc(NC(=O)CC2CCCC2)s1 | 0.125 µg/mL (≈ 0.43 µM)
NS(=O)(=O)c1nnc(NC(=O)CN2CCOCC2)s1 | 2 µg/mL (≈ 6.51 µM)

Test system: Enterococcus faecalis
Assay: Antibacterial activity against Enterococcus faecalis HM-335 incubated for 18 to 20 hrs under aerobic condition by CLSI protocol based broth microdilution assay
Assay type: functional
Details: time hrs 18-20
Procedure, shortened: as §1

Compound | MIC
CC(=O)NC[C@H]1CN(c2ccc(N3CCOCC3)c(F)c2)C(=O)O1 [LINEZOLID] | 0.5 µg/mL (≈ 1.48 µM)
NS(=O)(=O)c1nnc(NC(=O)CC2CCCC2)s1 | 0.03 µg/mL (≈ 0.103 µM)
NS(=O)(=O)c1nnc(NC(=O)CN2CCOCC2)s1 | 0.5 µg/mL (≈ 1.63 µM)

Test system: Enterococcus faecium
Assay: Antibacterial activity against Enterococcus faecium NR-31903 incubated for 18 to 20 hrs under aerobic condition by CLSI protocol based broth microdilution assay
Assay type: functional
Details: time hrs 18-20
Procedure, shortened: as §1

Compound | MIC
CC(=O)NC[C@H]1CN(c2ccc(N3CCOCC3)c(F)c2)C(=O)O1 [LINEZOLID] | 1 µg/mL (≈ 2.96 µM)
NS(=O)(=O)c1nnc(NC(=O)CC2CCCC2)s1 | 0.125 µg/mL (≈ 0.43 µM)
NS(=O)(=O)c1nnc(NC(=O)CN2CCOCC2)s1 | 2 µg/mL (≈ 6.51 µM)

Test system: Enterococcus faecium
Assay: Bacteriostatic activity against Enterococcus faecium ATCC 700221 assessed as reduction in bacterial burden at 5 times MIC preincubated for 24 hrs followed by replating on soya agar plates and measured after 16 hrs by time-kill assay
Assay type: functional, organism-based
Details: not given
Procedure, shortened: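 E. faecium ATCC 700221 overnight culture diluted in trypticase soy broth to 3.5 × 10⁶ CFU/mL. […] Samples taken at 2, 4, 6, 8, 12 and 24 h, diluted in PBS and plated on trypticase soy agar. Colonies counted after 16 h at 37 °C. Detection limit 100 CFU/mL. Two-way ANOVA with Dunnett's test.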

Compound | Activity
CC(=O)NC[C@H]1CN(c2ccc(N3CCOCC3)c(F)c2)C(=O)O1 [LINEZOLID] | Active
NS(=O)(=O)c1nnc(NC(=O)CN2CCOCC2)s1 | Active

Test system: Enterococcus faecium
Assay: Antibacterial activity against Enterococcus faecium NR-31972 incubated for 18 to 20 hrs under aerobic condition by CLSI protocol based broth microdilution assay
Assay type: functional
Details: time hrs 18-20
Procedure, shortened: as §1

Compound | MIC
CC(=O)NC[C@H]1CN(c2ccc(N3CCOCC3)c(F)c2)C(=O)O1 [LINEZOLID] | 0.5 µg/mL (≈ 1.48 µM)
NS(=O)(=O)c1nnc(NC(=O)CC2CCCC2)s1 | 0.03 µg/mL (≈ 0.103 µM)
NS(=O)(=O)c1nnc(NC(=O)CN2CCOCC2)s1 | 4 µg/mL (≈ 13 µM)

Test system: Enterococcus faecalis
Assay: Antibacterial activity against Enterococcus faecalis HM-334 incubated for 18 to 20 hrs under aerobic condition by CLSI protocol based broth microdilution assay
Assay type: functional
Details: time hrs 18-20
Procedure, shortened: as §1

Compound | MIC
NS(=O)(=O)c1nnc(NC(=O)CC2CCCC2)s1 | 0.03 µg/mL (≈ 0.103 µM)
NS(=O)(=O)c1nnc(NC(=O)CN2CCOCC2)s1 | 4 µg/mL (≈ 13 µM)

Test system: not listed separately
Assay: Apparent permeability across basolateral to apical side in human Caco2 cells
Assay type: ADME, cell-based
Details: caco-2
Procedure, shortened: (§2)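 Bi-directional Caco-2 monolayer permeability, run at Eurofins: donor at pH 6.5, receiver at pH 7.4, both A→B and B→A. Papp derived from receiver concentration at the end point, incubation time, monolayer area and mid-point donor concentration. Concentrations taken as peak areas.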

Compound | Papp
NS(=O)(=O)c1nnc(NC(=O)CN2CCOCC2)s1 | < 0.17 10^-6 cm/s

Test system: Enterococcus faecium
Assay: Antibacterial activity against Enterococcus faecium NR-28978 incubated for 18 to 20 hrs under aerobic condition by CLSI protocol based broth microdilution assay
Assay type: functional
Details: time hrs 18-20
Procedure, shortened: as §1

Compound | MIC
CC(=O)NC[C@H]1CN(c2ccc(N3CCOCC3)c(F)c2)C(=O)O1 [LINEZOLID] | 1 µg/mL (≈ 2.96 µM)
NS(=O)(=O)c1nnc(NC(=O)CC2CCCC2)s1 | 0.125 µg/mL (≈ 0.43 µM)
NS(=O)(=O)c1nnc(NC(=O)CN2CCOCC2)s1 | 2 µg/mL (≈ 6.51 µM)

Test system: Enterococcus faecium
Assay: Inhibition of carbonic anhydrase in Enterococcus faecium ATCC 700221 assessed as antibacterial activity incubated for 18 to 20 hrs in presence of 5% CO2 by CLSI protocol based broth microdilution assay
Details: time hrs 18-20
Procedure, shortened: (§3)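 CLSI broth microdilution: inoculum about 5 × 10⁵ CFU/mL in trypticase soy broth with serial dilutions of agents. Paired plates incubated at 37 °C for 18–20 h, one set in ambient air ("normal"), the other under 5% CO₂. MIC is the lowest concentration completely inhibiting visible growth.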

Compound | inhibition
NS(=O)(=O)c1nnc(NC(=O)CC2CCCC2)s1 | inactive
NS(=O)(=O)c1nnc(NC(=O)CN2CCOCC2)s1 | inactive

Test system: Enterococcus faecium
Assay: Inhibition of carbonic anhydrase in Enterococcus faecium ATCC 700221 assessed as antibacterial activity incubated for 18 to 20 hrs in presence of ambient air by CLSI protocol based broth microdilution assay
Details: time hrs 18-20
Procedure, shortened: as §3

Compound | inhibition
NS(=O)(=O)c1nnc(NC(=O)CC2CCCC2)s1 | Active
NS(=O)(=O)c1nnc(NC(=O)CN2CCOCC2)s1 | Active

Test system: not listed separately
Assay: Cytotoxicity against human Caco2 cells incubated for 2 hrs by MTS assay
Assay type: cell-based
Details: Caco-2 cells
Procedure, shortened: (§4)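 Caco-2 cells maintained in DMEM with 10% FBS, non-essential amino acids and penicillin-streptomycin at 37 °C, 5% CO₂. Compound exposure for 2 h in serum-free medium at several concentrations; DMSO-matched controls. Viability expressed relative to DMSO controls (mean ± SD), and CC₅₀ derived.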

Compound | CC50 at 2 h
NS(=O)(=O)c1nnc(NC(=O)CC2CCCC2)s1 | > 128 µg/mL
NS(=O)(=O)c1nnc(NC(=O)CN2CCOCC2)s1 | > 128 µg/mL

Test system: Enterococcus faecium
Assay: Antibacterial activity against Enterococcus faecium NR-31971 incubated for 18 to 20 hrs under aerobic condition by CLSI protocol based broth microdilution assay
Assay type: functional
Details: time hrs 18-20
Procedure, shortened: as §1

Compound | MIC
CC(=O)NC[C@H]1CN(c2ccc(N3CCOCC3)c(F)c2)C(=O)O1 [LINEZOLID] | 1 µg/mL (≈ 2.96 µM)
NS(=O)(=O)c1nnc(NC(=O)CC2CCCC2)s1 | 0.06 µg/mL (≈ 0.207 µM)
NS(=O)(=O)c1nnc(NC(=O)CN2CCOCC2)s1 | 2 µg/mL (≈ 6.51 µM)

Test system: Enterococcus faecium
Assay: Antibacterial activity against Enterococcus faecium NR-31916 incubated for 18 to 20 hrs under aerobic condition by CLSI protocol based broth microdilution assay
Assay type: functional
Details: time hrs 18-20
Procedure, shortened: as §1

Compound | MIC
CC(=O)NC[C@H]1CN(c2ccc(N3CCOCC3)c(F)c2)C(=O)O1 [LINEZOLID] | 1 µg/mL (≈ 2.96 µM)
NS(=O)(=O)c1nnc(NC(=O)CC2CCCC2)s1 | 0.015 µg/mL (≈ 0.0517 µM)
NS(=O)(=O)c1nnc(NC(=O)CN2CCOCC2)s1 | 1 µg/mL (≈ 3.25 µM)

Test system: not listed separately
Assay: Apparent permeability across apical to basolateral side in human Caco2 cells
Assay type: ADME, cell-based
Details: caco-2
Procedure, shortened: as §2

Compound | Papp
NS(=O)(=O)c1nnc(NC(=O)CN2CCOCC2)s1 | < 0.17 10^-6 cm/s

Test system: not listed separately
Assay: Half life in human liver microsomes after 60 mins
Assay type: ADME, Microsome
Details: 1 h

Compound | t1/2
NS(=O)(=O)c1nnc(NC(=O)CN2CCOCC2)s1 | 4.95 h

Test system: Enterococcus faecium
Assay: Antibacterial activity against Enterococcus faecium NR-32065 incubated for 18 to 20 hrs under aerobic condition by CLSI protocol based broth microdilution assay
Assay type: functional
Details: time hrs 18-20
Procedure, shortened: as §1

Compound | MIC
CC(=O)NC[C@H]1CN(c2ccc(N3CCOCC3)c(F)c2)C(=O)O1 [LINEZOLID] | 0.25 µg/mL (≈ 0.741 µM)
NS(=O)(=O)c1nnc(NC(=O)CC2CCCC2)s1 | 0.015 µg/mL (≈ 0.0517 µM)
NS(=O)(=O)c1nnc(NC(=O)CN2CCOCC2)s1 | 2 µg/mL (≈ 6.51 µM)

Test system: Enterococcus faecium
Assay: Antibacterial activity against Enterococcus faecium NR-32052 incubated for 18 to 20 hrs under aerobic condition by CLSI protocol based broth microdilution assay
Assay type: functional
Details: time hrs 18-20
Procedure, shortened: as §1

Compound | MIC
CC(=O)NC[C@H]1CN(c2ccc(N3CCOCC3)c(F)c2)C(=O)O1 [LINEZOLID] | 0.5 µg/mL (≈ 1.48 µM)
NS(=O)(=O)c1nnc(NC(=O)CC2CCCC2)s1 | 0.06 µg/mL (≈ 0.207 µM)
NS(=O)(=O)c1nnc(NC(=O)CN2CCOCC2)s1 | 1 µg/mL (≈ 3.25 µM)

Test system: not listed separately
Assay: Metabolic stability in human liver microsomes assessed as compound remaining measured after 60 mins
Assay type: ADME, Microsome
Details: 1 h
Procedure, shortened: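 Human liver microsomes at 0.1 mg/mL, 37 °C. Percent parent remaining at 60 min, mean of 2 replicates.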

Compound | Stabilty
NS(=O)(=O)c1nnc(NC(=O)CN2CCOCC2)s1 | 86%

Test system: Caco-2
Assay: Cytotoxicity against human Caco2 cells at 128 ug/ml incubated for 2 hrs by MTS assay
Assay type: cell-based
Details: caco-2, 2 h, dose 128 µg/ml
Procedure, shortened: as §4

Compound | Activity
NS(=O)(=O)c1nnc(NC(=O)CC2CCCC2)s1 | Non-Toxic
NS(=O)(=O)c1nnc(NC(=O)CN2CCOCC2)s1 | Non-Toxic

Test system: Enterococcus faecalis
Assay: Antibacterial activity against Enterococcus faecalis NR-31975 incubated for 18 to 20 hrs under aerobic condition by CLSI protocol based broth microdilution assay
Assay type: functional, organism-based
Details: time hrs 18-20
Procedure, shortened: as §1

Compound | Activity
NS(=O)(=O)c1nnc(NC(=O)CC2CCCC2)s1 | Active

Test system: Enterococcus faecalis
Assay: Antibacterial activity against Enterococcus faecalis NR-31970 incubated for 18 to 20 hrs under aerobic condition by CLSI protocol based broth microdilution assay
Assay type: functional, organism-based
Details: time hrs 18-20
Procedure, shortened: as §1

Compound | Activity
NS(=O)(=O)c1nnc(NC(=O)CC2CCCC2)s1 | Active

— ChEMBL document CHEMBL4725360, “Optimization of Acetazolamide-Based Scaffold as Potent Inhibitors of Vancomycin-Resistant Enterococcus” (J Med Chem, 2020)
